Source: ChEMBL document CHEMBL3822375, “Preclinical Characterization of 3β-(N-Acetyl l-cysteine methyl ester)-2aβ,3-dihydrogaliellalactone (GPA512), a Prodrug of a Direct STAT3 Inhibitor for the Treatment of Prostate Cancer” (J Med Chem, 2016)
Active and inactive are the calls of the source. No cut-off for these calls is given here.

What was measured:
[1] = Chemical stability of the compound in phosphate buffer saline assessed as half life at 10 uM at pH 7.4 by LC-MS/MS analysis; assay type: physicochemical; details: phosphate buffered saline
Procedure, shortened: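 Compound diluted from DMSO (or methanol) stock to 10 µM, 2% solvent final, n=2. Matrix was 0.1 M PBS pH 7.4, or […] HCl with 2 mg/mL NaCl adjusted to pH 1.2. Mixed on a shaker; sampled at nominal 5, 15, 30 and 60 min plus T=0. LC-MS/MS with internal standard; % remaining relative to T=0. Formation of parent also monitored.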

[2] = Antiproliferative activity against human DU145 cells after 72 hrs by WST-1 proliferation assay; assay type: functional, cell-based; details: DU-145, 72 h
Procedure, shortened: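 Cells in RPMI-1640 (DU145, LNCaP, LNCaP-IL6+) or HAM's F-12 (PC3) with 10% FBS. DU145 and LNCaP-IL6+ seeded at 2 000 cells/well, LNCaP and PC3 at 5 000 cells/well, adhered 24 h, then exposed to compound for 72 h. WST-1 absorbance read at 450 nm with 630 nm reference. Background subtracted; expressed as percent of untreated cells.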

[3] = system: Plasma; assay: Half life in mouse plasma assessed as formation of galiellalactone at 5 uM by LC-MS/MS analysis; assay type: ADME, cell-free
Procedure, shortened: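 Plasma of each species incubated at 37 °C with compound at 5 µM initial, 1% DMSO, n=2. Simvastatin and eucatropine run as controls. Aliquots taken at 0, 5, 15, 30 and 60 min and quenched with acetonitrile containing internal standard, then analysed by LC-MS/MS.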

[4] = system: Mus musculus; assay: AUC (0 to t) in mouse plasma assessed as galiellalactone level at 40 mg/kg, po by LC-MS/MS analysis; assay type: ADME, organism-based; details: in vivo
Procedure, shortened: (§1)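 Single dose to mice; oral, iv or ip as listed, in 5% DMSO/50 mM citrate buffer pH 4.0 (dosing solutions 0.5, 2 or 5 mg/mL). Oral dosing at 20 mL/kg. Terminal blood under barbiturate anaesthesia at eight time-points to 8 h, n=3 mice per time-point, EDTA plasma. Acetonitrile precipitation with internal standard, LC-MS/MS against plasma calibration lines. Non-compartmental analysis on mean data, trapezoidal AUC.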

[5] = system: Mus musculus; assay: AUC (0 to infinity) in mouse plasma at 40 mg/kg, po by LC-MS/MS analysis; assay type: ADME, organism-based; design: dose 40 mg/kg, route oral, time infinity; details: in vivo; procedure, shortened: as §1
[6] = system: Mus musculus; assay: Cmax in mouse plasma assessed as galiellalactone level at 100 mg/kg, po by LC-MS/MS analysis; assay type: ADME, organism-based; design: dose 100 mg/kg, route oral; details: in vivo; procedure, shortened: as §1
[7] = system: Mus musculus; assay: AUC (0 to t) in mouse plasma assessed as galiellalactone level at 100 mg/kg, po by LC-MS/MS analysis; assay type: ADME, organism-based; details: in vivo; procedure, shortened: as §1
[8] = system: Mus musculus; assay: AUC (0 to infinity) in mouse plasma assessed as galiellalactone level at 100 mg/kg, po by LC-MS/MS analysis; assay type: ADME, organism-based; design: dose 100 mg/kg, time infinity, route oral; details: in vivo; procedure, shortened: as §1
[9] = system: Mus musculus; assay: Toxicity in NMRI mouse xenografted with human DU145 cells assessed as weight loss at 40 mg/kg, po administered 5 times per week for 4 weeks measured on day 26 and day 29; assay type: organism-based, DU-145; details: in vivo, 672 h
Procedure, shortened: (§2)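 Male NMRI-nude mice, 20 in total, were given 1.5 million DU145 cells subcutaneously in the flank. After 4 weeks they were split into two groups of 10. Each group was gavaged with 40 mg/kg or with vehicle (50 mM citrate buffer pH 4.0, 2% DMSO) daily, 5 times per week for 4 weeks. Body weight, behaviour, side effects and survival were monitored, and tumours were measured twice weekly by caliper.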

[10] = system: Mus musculus; assay: Toxicity in NMRI mouse xenografted with human DU145 cells assessed as behavioral alterations at 40 mg/kg, po administered 5 times per week for 4 weeks measured on day 26 and day 29; assay type: organism-based, DU-145; details: in vivo, 672 h; procedure, shortened: as §2
[11] = Downregulation of BCL2 mRNA expression in human DU145 cells xenografted in NMRI nude mouse at 40 mg/kg, po administered 5 times per week for 4 weeks by qPCR analysis; assay type: functional, organism-based; details: DU-145
Procedure, shortened: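 Half of each DU145 xenograft tumour was snap frozen for mRNA. MCL1 and BCL2 measured by quantitative real-time PCR: 10 min at 95°C, then 40 cycles of 95°C 15 s and 60°C 60 s. Comparative Ct method, normalized to HMBS and SDHA.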

[12] = system: Mus musculus; assay: Toxicity in CD1 mouse assessed as change in body weight at 40 mg/kg, administered as single dose through oral gavage measured on day 1 (reference value: 33.5 +/- 4.34 g); assay type: organism-based; details: in vivo
[13] = system: Mus musculus; assay: Toxicity in CD1 mouse assessed as change in body weight at 200 mg/kg, administered as single dose through oral gavage measured on day 1 (reference value: 33.5 +/- 4.34 g); assay type: organism-based; details: in vivo
[14] = system: Mus musculus; assay: Toxicity in CD1 mouse assessed as change in body weight at 200 mg/kg, administered as single dose through oral gavage measured on day 4 (reference value: 34.68 +/- 4.71 g); assay type: organism-based; details: in vivo
[15] = system: Mus musculus; assay: Toxicity in CD1 mouse assessed as change in body weight at 400 mg/kg, administered as single dose through oral gavage measured on day 1 (reference value: 33.5 +/- 4.34 g); assay type: organism-based; details: in vivo
[16] = system: Mus musculus; assay: Toxicity in CD1 mouse assessed as change in body weight at 400 mg/kg, administered as single dose through oral gavage measured on day 8 (reference value: 32.28 +/- 4.42 g); assay type: organism-based; details: in vivo
[17] = system: Mus musculus; assay: Cmax in mouse plasma assessed as galiellalactone level at 10 mg/kg, po by LC-MS/MS analysis; assay type: ADME, organism-based; design: dose 10 mg/kg, route oral; details: in vivo; procedure, shortened: as §1
[18] = system: Mus musculus; assay: AUC (0 to t) in mouse plasma assessed as galiellalactone level at 10 mg/kg, po by LC-MS/MS analysis; assay type: ADME, organism-based; details: in vivo; procedure, shortened: as §1
[19] = system: Mus musculus; assay: AUC (0 to infinity) in mouse plasma assessed as galiellalactone level at 10 mg/kg, po by LC-MS/MS analysis; assay type: ADME, organism-based; design: dose 10 mg/kg, route oral, time infinity; details: in vivo; procedure, shortened: as §1
[20] = system: Mus musculus; assay: Toxicity in NMRI mouse xenografted with human DU145 cells assessed as mouse survival at 40 mg/kg, po administered 5 times per week for 4 weeks measured on day 26 and day 29; assay type: organism-based, DU-145; details: in vivo, 672 h; procedure, shortened: as §2
[21] = Toxicity in CD1 mouse at 40 to 400 mg/kg, administered as single dose through oral gavage; assay type: organism-based; details: in vivo
Procedure, shortened: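 Male CD1 mice, 7 weeks old (27.0–38.5 g), 5 per group, given one oral gavage dose of 40, 200 or 400 mg/kg as a solution in 50 mM citrate buffer pH 4.0 with 5% DMSO. Vehicle-only control group. Weighed at randomization, day 1 before dosing, day 4 and day 8 (study end). Clinical signs, clinical pathology and histopathology were assessed to set the MTD.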

[22] = system: Mus musculus; assay: Toxicity in CD1 mouse assessed as effect on clinical signs at 40 to 400 mg/kg, administered as single dose through oral gavage; assay type: organism-based; details: in vivo
Procedure, shortened: (§3)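 Male CD1 mice, 7 weeks old, 5 per group, given one oral gavage dose of 40, 200 or 400 mg/kg in 50 mM citrate buffer, pH 4.0, 5% DMSO, alongside a vehicle control group. Clinical signs, clinical pathology and histopathology were assessed, with the study ending on day 8.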

[23] = system: Mus musculus; assay: Toxicity in CD1 mouse assessed as effect on clinical pathological parameters at 40 to 400 mg/kg, administered as single dose through oral gavage; assay type: organism-based; details: in vivo; procedure, shortened: as §3
[24] = system: Mus musculus; assay: Toxicity in CD1 mouse assessed as effect on histopathological parameters at 40 to 400 mg/kg, administered as single dose through oral gavage; assay type: organism-based; details: in vivo; procedure, shortened: as §3

SMILES: COC(=O)[C@H](CS[C@H]1C2C(=O)O[C@@H]3CC[C@H](C[C@@H]1C)[C@]23O)NC(C)=O (some centres undefined)
- half-life at 10 µM [1]: > 2.5 h
- IC50 [2]: 4.81 µM
- t1/2 [3]: < 5 min
- AUCt [4]: 213 µg/mL/min
- AUC [5]: 215 µg/mL/min
- Cmax [6]: 7478 ng/mL
- AUCt [7]: 676 µg/mL/min
- AUC [8]: 679 µg/mL/min
- Activity [9]: Non-toxic
- Activity [10]: Non-toxic
- Activity [11]: Active
- Activity [12]: 32.52 g
- Activity [13]: 33.56 g
- Activity [14]: 35.3 g
- Activity [15]: 33.16 g
- Activity [16]: 32.1 g
- Cmax [17]: 1893 ng/mL
- AUCt [18]: 117 µg/mL/min
- AUC [19]: 120 µg/mL/min
- Activity [20]: Non-toxic
- MTD [21]: 400 mg/kg
- Activity [22]: Non-toxic
- Activity [23]: Non-toxic
- Activity [24]: Non-toxic
